Experimental data reported in ChEMBL document CHEMBL5329156, “Discovery and development of novel substituted monohydrazides as potent antifungal agents” (RSC Med Chem, 2023).
In brackets after ≈: the same amount, converted by molar mass.

Experiments:
[1] = tested on: Candida albicans; experiment: Antifungal activity against Candida albicans ATCC 10231 assessed as fungal growth inhibition by double dilution method; type: functional
Outline: (§1)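 Broth microdilution after CLSI M27-A3/M38-A2 with minor changes. Single colony grown overnight in YPD at 35 °C, 200 rpm. Compound final range 0.06-31.3 µg/mL; incubated 48 h at 35 °C.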

[2] = tested on: Candida albicans; experiment: Antifungal activity against Candida albicans ATCC 64124 assessed as fungal growth inhibition by double dilution method; type: functional
Outline: (§2)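 Broth microdilution after CLSI M27-A3/M38-A2 with minor modifications. A single colony was grown overnight in YPD at 35 °C with shaking at 200 rpm. Cells were mixed 1:1 with compound (final 0.06-31.3 µg/mL, from DMSO stocks) and incubated 48 h at 35 °C.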

[3] = tested on: Candida albicans; experiment: Antifungal activity against itraconazole/fluconazole susceptible Candida albicans ATCC MYA-2876 assessed as fungal growth inhibition by double dilution method; type: functional; outline: as §2
[4] = tested on: Candida albicans; experiment: Antifungal activity against itraconazole/fluconazole resistant Candida albicans ATCC 90819 assessed as fungal growth inhibition by double dilution method; type: functional; outline: as §2
[5] = tested on: Candida albicans; experiment: Antifungal activity against itraconazole/fluconazole susceptible Candida albicans ATCC MYA-2310 assessed as fungal growth inhibition by double dilution method; type: functional; outline: as §2
[6] = tested on: Candida albicans; experiment: Antifungal activity against itraconazole/fluconazole resistant Candida albicans ATCC MYA-1237 assessed as fungal growth inhibition by double dilution method; type: functional; outline: as §2
[7] = tested on: Candida albicans; experiment: Antifungal activity against itraconazole/fluconazole resistant Candida albicans ATCC MYA-1003 assessed as fungal growth inhibition by double dilution method; type: functional; outline: as §2
[8] = tested on: Nakaseomyces glabratus; experiment: Antifungal activity against Candida glabrata ATCC 2001 assessed as fungal growth inhibition by double dilution method; type: functional; outline: as §1
[9] = tested on: Pichia kudriavzevii; experiment: Antifungal activity against Pichia kudriavzevii ATCC 6258 assessed as fungal growth inhibition by double dilution method; type: functional; outline: as §1
[10] = tested on: Nakaseomyces glabratus; experiment: Antifungal activity against Candida glabrata ATCC 22019 assessed as fungal growth inhibition by double dilution method; type: functional; outline: as §1
[11] = tested on: [Candida] auris; experiment: Antifungal activity against Candida auris AR Bank # 0384 assessed as fungal growth inhibition by double dilution method; type: functional; details: Candidozyma auris; outline: as §1
[12] = tested on: [Candida] auris; experiment: Antifungal activity against Candida auris AR Bank # 0390 assessed as fungal growth inhibition by double dilution method; type: functional; details: Candidozyma auris; outline: as §1
[13] = tested on: Cryptococcus neoformans; experiment: Antifungal activity against Cryptococcus neoformans ATCC MYA-895 assessed as fungal growth inhibition by double dilution method; type: functional; outline: as §1
[14] = tested on: Aspergillus terreus; experiment: Antifungal activity against Aspergillus terreus ATCC MYA-3633 assessed as fungal growth inhibition by double dilution method; type: functional
[15] = tested on: Aspergillus fumigatus; experiment: Antifungal activity against Aspergillus fumigatus NRRL 163 assessed as fungal growth inhibition by double dilution method; type: functional
[16] = tested on: Aspergillus flavus; experiment: Antifungal activity against Aspergillus flavus ATCC MYA-3631 assessed as fungal growth inhibition by double dilution method; type: functional
[17] = tested on: Aspergillus nidulans; experiment: Antifungal activity against Aspergillus nidulans ATCC 38163 assessed as fungal growth inhibition by double dilution method; type: functional
[18] = tested on: Aspergillus fumigatus; experiment: Antifungal activity against Aspergillus fumigatus NRRL 5109 assessed as fungal growth inhibition by double dilution method; type: functional
[19] = tested on: Aspergillus fumigatus; experiment: Antifungal activity against Aspergillus fumigatus NRRL 6113 assessed as fungal growth inhibition by double dilution method; type: functional
[20] = tested on: J774.A1; experiment: Cytotoxicity against J774A.1 cells assessed as reduction in cell viability at 31.3 microg/ml; type: toxicity, cell-based; details: mouse, dose 31.3 µg/ml
Outline: (§3)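 Cells in DMEM with 10% FBS and 1% Pen/Strep, seeded at 10,000 cells/well and held overnight at 37 °C, 5% CO2. Compounds added at final 31.3-0.12 µg/mL (0.05% DMSO vehicle) for 24 h. Resazurin then added for 6 h; fluorescence read at ex 560/em 590. Triton X-100 1% as positive control; values normalized to vehicle. Run in quadruplicate.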

[21] = tested on: HEK293; experiment: Cytotoxicity against human HEK-293 cells assessed as reduction in cell viability at 31.3 microg/ml; type: toxicity, cell-based; details: dose 31.3 µg/ml; outline: as §3
[22] = Cytotoxicity against human HepG2 cells assessed as cell survival at 31.3 microg/ml relative to control; type: toxicity, cell-based; details: at 31.3 µg/mL, read-out: Activity; outline: as §3

O=C(NNc1cccc(F)c1)c1cnccn1
MIC [1]: 0.24 µg/mL (≈ 1.03 µM) | MIC [2]: 1.95 µg/mL (≈ 8.4 µM) | MIC [3]: 3.9 µg/mL (≈ 16.8 µM) | MIC [4]: 0.98 µg/mL (≈ 4.22 µM) | MIC [5]: 7.8 µg/mL (≈ 33.6 µM) | MIC [6]: 0.98 µg/mL (≈ 4.22 µM) | MIC [7]: 0.98 µg/mL (≈ 4.22 µM) | MIC [8]: 7.8 µg/mL (≈ 33.6 µM) | MIC [9]: 0.49 µg/mL (≈ 2.11 µM) | MIC [10]: 3.9 µg/mL (≈ 16.8 µM) | MIC [11]: 0.98 µg/mL (≈ 4.22 µM) | MIC [12]: 0.98 µg/mL (≈ 4.22 µM) | MIC [13]: 0.12 µg/mL (≈ 0.517 µM) | MIC [14]: 0.98 µg/mL (≈ 4.22 µM) | MIC [15]: > 31.3 µg/mL | MIC [16]: 15.6 µg/mL (≈ 67.2 µM) | MIC [17]: 0.98 µg/mL (≈ 4.22 µM) | MIC [18]: > 31.3 µg/mL | MIC [19]: > 31.3 µg/mL | Activity [20]: Non-Toxic | Activity [21]: Non-Toxic | viability at 31.3 microg/ml [22]: 94%
